The source of these data is article PMC3514448 (ACS chemical biology, 2012).

≈ marks a conversion by molar mass, not a printed value. Like-named read-outs stand apart in the source and are kept apart here.

One data set concerns the target EcFtsZ (Escherichia coli, UniProt P0A9A6). It is filed as biochemical. Conditions: for Inhibition of EcFtsZ GTPase activity with detergent: 0.01% Triton X-100; for Inhibition of EcFtsZ GTPase activity at increasing FtsZ concentrations: increasing protein concentration.
For data set [1], the target named is T1, BsFtsZ (Bacillus subtilis, UniProt P17865). In words: Enzyme-coupled GTPase assay, BsFtsZ. It is filed as biochemical. The conditions noted are these: for Inhibition of BsFtsZ GTPase activity: absence of Triton X-100; for Inhibition of BsFtsZ GTPase activity with detergent: 0.01% Triton X-100; for Inhibition of BsFtsZ GTPase activity at increasing FtsZ concentrations: increasing protein concentration.

Data set [2] has as its system FtsZ. Conditions: cited from earlier work.
Data set [3] concerns the target T1, BsFtsZ. In words: Malachite green GTPase assay, BsFtsZ. It is filed as biochemical. Conditions: concentrations up to 100 μM.
The target of another data set is SaFtsZ (Staphylococcus aureus, UniProt P0A031). In words: GTPase assay, SaFtsZ. It is filed as biochemical. The method in brief:
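Recombinant S. aureus FtsZ (pET11a, E. coli C41(DE3), IPTG 30 °C 5 h) purified by ammonium sulfate and anion exchange; BCA concentration divided by 0.75. 10 μM FtsZ with inhibitor in DMSO, pH 6.5 MES/Mg(OAc)2/KOAc, preincubated 5 min, then GTP added. Coupled: PK/LDH, PEP, NADH, A340 over time at ~25 °C. Malachite green: 30 °C, EDTA-quenched time points, A630 against phosphate standards.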

The subject of a further data set is B. subtilis strain 168. Nature of the data set: Antimicrobial activity. It is filed as cell-based, Bacillus subtilis.
Data set [4] concerns FtsZ. In words: Malachite green GTPase assay under approximate Merck viriditoxin conditions. In kind it is biochemical. Conditions: up to 128 μM; 50 mM Tris, 34 mM KCl, 0.75 mM Mg(OAc)2, 2.5 mM CaCl2, 50 μg/mL DEAE-Dextran, 37 °C.
Data set [5] is described as follows: Chemical stability on storage. It is filed as physicochemical. Conditions: degrades if not stored free of solvent and at low temperature.
The test system of the next data set is tubulin. The conditions noted are these: berberine even at high concentration (100 μM); cited from earlier work.
In the next data set the target is T2, Dnm1 (Saccharomyces cerevisiae, UniProt P54861).
T2 sequence (P54861 1-757): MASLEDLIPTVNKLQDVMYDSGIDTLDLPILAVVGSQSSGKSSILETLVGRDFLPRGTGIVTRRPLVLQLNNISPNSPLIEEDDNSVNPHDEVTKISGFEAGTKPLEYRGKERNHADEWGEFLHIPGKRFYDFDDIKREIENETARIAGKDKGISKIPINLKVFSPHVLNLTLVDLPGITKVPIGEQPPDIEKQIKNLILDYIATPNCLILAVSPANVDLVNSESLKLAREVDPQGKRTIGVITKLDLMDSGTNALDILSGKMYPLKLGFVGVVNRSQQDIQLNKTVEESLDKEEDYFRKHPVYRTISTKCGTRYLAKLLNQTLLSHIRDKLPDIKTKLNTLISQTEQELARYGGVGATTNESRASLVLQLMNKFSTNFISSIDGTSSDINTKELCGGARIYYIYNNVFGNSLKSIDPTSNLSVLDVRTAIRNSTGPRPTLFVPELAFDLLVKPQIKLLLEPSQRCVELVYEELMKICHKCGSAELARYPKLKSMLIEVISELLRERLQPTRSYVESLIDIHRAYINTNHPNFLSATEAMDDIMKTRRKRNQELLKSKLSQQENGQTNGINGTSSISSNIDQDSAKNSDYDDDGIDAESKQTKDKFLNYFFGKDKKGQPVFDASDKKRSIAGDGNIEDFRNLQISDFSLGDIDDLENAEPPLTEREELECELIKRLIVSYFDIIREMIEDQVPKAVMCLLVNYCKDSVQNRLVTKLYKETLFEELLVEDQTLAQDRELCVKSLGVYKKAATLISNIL
In words: GTPase activity of the eukaryotic GTPase Dnm1. It is filed as biochemical.

[6] abbreviates: standard conditions, up to 200 μM.

T1 sequence (P17865 whole entry): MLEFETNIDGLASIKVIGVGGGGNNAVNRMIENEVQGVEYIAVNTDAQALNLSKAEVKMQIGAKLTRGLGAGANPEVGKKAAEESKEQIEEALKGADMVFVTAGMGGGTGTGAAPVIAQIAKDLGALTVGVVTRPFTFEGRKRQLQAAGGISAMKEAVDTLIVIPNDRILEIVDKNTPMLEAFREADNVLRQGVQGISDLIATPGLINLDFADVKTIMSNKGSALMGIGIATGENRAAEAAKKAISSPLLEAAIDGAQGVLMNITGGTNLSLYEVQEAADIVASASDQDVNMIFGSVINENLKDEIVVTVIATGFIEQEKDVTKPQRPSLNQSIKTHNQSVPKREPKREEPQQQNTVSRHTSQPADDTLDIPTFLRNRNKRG
EcFtsZ, sequence (P0A9A6 whole entry): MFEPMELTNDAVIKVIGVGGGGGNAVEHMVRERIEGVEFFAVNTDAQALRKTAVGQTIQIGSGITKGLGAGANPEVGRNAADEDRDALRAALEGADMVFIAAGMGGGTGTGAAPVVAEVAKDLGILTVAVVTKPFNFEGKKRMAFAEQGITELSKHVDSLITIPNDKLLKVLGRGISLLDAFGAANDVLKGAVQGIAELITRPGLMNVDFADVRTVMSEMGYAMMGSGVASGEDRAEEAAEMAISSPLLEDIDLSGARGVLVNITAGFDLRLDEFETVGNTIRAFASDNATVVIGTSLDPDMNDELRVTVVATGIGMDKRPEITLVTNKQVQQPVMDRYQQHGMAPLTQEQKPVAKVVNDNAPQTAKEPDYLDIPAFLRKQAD
SaFtsZ, sequence (P0A031 whole entry): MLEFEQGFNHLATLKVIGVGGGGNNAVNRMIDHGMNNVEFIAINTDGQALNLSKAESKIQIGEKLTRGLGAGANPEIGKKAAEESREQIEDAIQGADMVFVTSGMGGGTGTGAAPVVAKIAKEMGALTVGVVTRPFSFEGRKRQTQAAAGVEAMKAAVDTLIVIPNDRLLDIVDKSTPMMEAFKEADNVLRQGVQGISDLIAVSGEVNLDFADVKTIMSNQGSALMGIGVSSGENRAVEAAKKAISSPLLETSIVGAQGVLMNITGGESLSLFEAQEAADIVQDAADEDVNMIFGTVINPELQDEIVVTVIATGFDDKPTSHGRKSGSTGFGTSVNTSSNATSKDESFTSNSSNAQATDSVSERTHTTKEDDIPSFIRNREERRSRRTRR

Consider `O=C1CC(c2ccc(O)cc2)Oc2c(Cc3ccccc3O)c(O)c(Cc3ccccc3O)c(O)c21` (stereo not shown) [4′-hydroxydichamanetin], for which the “Inhibition of EcFtsZ GTPase activity” value on EcFtsZ was “exhibited the published activity”. For the same compound, on BsFtsZ [1], the “Inhibition of BsFtsZ GTPase activity” value was “exhibited the published activity”.
As for `COc1nc2c(=O)[nH]c(N)nc2n1[C@@H]1O[C@H](COP(=O)(O)OP(=O)(O)OP(=O)(O)O)[C@@H](O)[C@H]1O` [8-methoxy GTP], the “Concentration at which the GTPase activity of FtsZ is inhibited” value with FtsZ [2] is 15 µM.
On to `O=C1C[C@@H](c2ccccc2)Oc2c(Cc3ccccc3O)c(O)c(Cc3ccccc3O)c(O)c21` [Dichamanetin], for which the “Reported activity (FtsZ inhibition)” value in the data set on FtsZ [2] is 12.5 µM.
On to `NC(=O)c1c(F)ccc(OCc2nc3cc(Cl)cnc3s2)c1F` [PC190723], for which the “Inhibition of BsFtsZ, enzyme-coupled assay” value on BsFtsZ [1] (concentrations up to 100 μM) is “no inhibition”. For the same compound, on BsFtsZ [3], the “Inhibition of BsFtsZ, malachite green assay” value is given as “no inhibition”. The “Inhibition of SaFtsZ GTPase activity” value on SaFtsZ was “no inhibition”. At SaFtsZ (basal activity ~0.5 GTP/FtsZ/min), the “Change of SaFtsZ GTPase activity” value is “dose-dependent and reproducible increase in activity”. Further, in the data set with B. subtilis strain 168, the MIC (in general, the lowest concentration that inhibits growth of the organism) was 1 µM (≈ 0.356 µg/mL).
Regarding `COC(=O)CC1Cc2cc3cc(OC)c(-c4c(OC)cc5cc6c(c(O)c5c4O)C(=O)OC(CC(=O)OC)C6)c(O)c3c(O)c2C(=O)O1` (stereo not shown) [Viriditoxin, viriditoxin], the “Inhibition of E. coli FtsZ” value at EcFtsZ (setting [6]) is recorded as “no inhibition”. Besides, the “Inhibition of B. subtilis FtsZ” value at BsFtsZ [1] (setting [6]) is “no inhibition”. Further, in the data set on FtsZ [4], the “Inhibition of FtsZ GTPase under Merck conditions” value is given as “no inhibition”. Further, the Chemical stability result in data set [5] is recorded as “chemically unstable”. Moreover, the 50% inhibitory concentration (IC50) – broadly, the concentration at which inhibition is half-maximal – in the data set on FtsZ [2] (read-out: Reported IC50 (FtsZ)) was 10 µM.
For `COc1ccc2cc3[n+](cc2c1OC)CCc1cc2c(cc1-3)OCO2` [berberine], the “Inhibition of tubulin assembly” value with tubulin is “does not do so”.
In the case of `C[n+]1cc2c3c(ccc2c2ccc4cc5c(cc4c21)OCO5)OCO3` [sanguinarine], the “Inhibition of tubulin assembly” value in the data set with tubulin is “inhibit tubulin assembly”.
On to `CC(C)c1c(O)ccc2c1CC[C@H]1C(C)(C)CCC[C@]21C` [totarol], for which, at EcFtsZ, the “Inhibition of EcFtsZ GTPase activity with detergent” value is “vanished” and the “Inhibition of EcFtsZ GTPase activity at increasing FtsZ concentrations” value was “decreased nearly to the point of having no effect”. At EcFtsZ (absence of Triton X-100), the “Inhibition of EcFtsZ GTPase activity” value is given as “reproduce the IC50”. Also, on BsFtsZ [1], the “Inhibition of BsFtsZ GTPase activity with detergent” value is on record as “vanished”, the “Inhibition of BsFtsZ GTPase activity” value is given as “reproduce the IC50” and the “Inhibition of BsFtsZ GTPase activity at increasing FtsZ concentrations” value was “decreased nearly to the point of having no effect”. The “Dnm1 GTPase activity on addition of detergent” value at Dnm1 (0.01% Triton X-100) is on record as “completely restored”. Also, at Dnm1 (micromolar concentrations, no detergent), the “Effect on Dnm1 GTPase activity” value was “significant reduction”.
Consider `Oc1ccc(Cl)cc1Cc1cc(Cl)cc(Cc2cc(Cl)ccc2O)c1O` [zantrin Z1], for which, at EcFtsZ (absence of Triton X-100), the “Inhibition of EcFtsZ GTPase activity” value is “exhibited the published activity”. In addition, the “Inhibition of BsFtsZ GTPase activity” value on BsFtsZ [1] is “exhibited the published activity”.
Consider Zantrin Z3, for which, at EcFtsZ, the “Inhibition of EcFtsZ GTPase activity with detergent” value is given as “maintained” and the “Inhibition of EcFtsZ GTPase activity at increasing FtsZ concentrations” value is “maintained”. Also, the IC50 on EcFtsZ (read-out: IC50 for inhibition of EcFtsZ GTPase activity, no Triton X-100) came out at 20 µM. For the same compound, on BsFtsZ [1], the “Inhibition of BsFtsZ GTPase activity with detergent” value is “maintained” and the “Inhibition of BsFtsZ GTPase activity at increasing FtsZ concentrations” value is listed as “maintained”.
